# In the library only some 3.1% were active in any assay of this set; here they are far more common.
# IMP-1 inh-1: blocks Pseudomonas aeruginosa IMP-1 metallo-beta-lactamase; actives 0.45% (n = 290,000); inhibition, % at 5.6 µM; AID 1556; purified IMP-1, nitrocefin hydrolysis, epi-absorbance fluorescence;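 active = inhibition above the mean plus 3 SD of all compounds in the same screening run, cut at about 4.5% in these data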;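 also: 0% = IMP-1 with DMSO and 100% = DMSO wells lacking enzyme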
#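 System: purified IMP-1; amount: IMP-1 0.2 nM before substrate addition; compound: single dose, 5.6 µM; times: 25 °C, 15 min preincubation, 25 min reaction; signal: Epi-absorbance via hydrolysed-nitrocefin quenching of white-plate fluorescence, 480/530 nm, EDTA stop; benchmarks: DMSO with and without IMP-1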
# core dimer inh: HCV core protein dimerization inhibition; TR-FRET GST/Flag-core106 dimerization, 1536-well; inhibition, % at 5 µM; actives 0.33% (n = 300,000); AID 1899;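 active = inhibition above the mean of all tested compounds plus 3 SD, set per screening campaign, cut at about 45% in these data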
#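 Test system: GST/Flag-tagged HCV core106 proteins; Medium: KF-containing HEPES buffer, pH 7.45, DTT, CHAPS, BSA; Times: compound-protein-antibody incubation 4 h at 22.5 °C; Detection: TR-FRET 671 and 617 nm emission; Benchmarks: wells lacking GST-core106 and wells with excess unlabelled core106.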
# UBC9 SUMO inh: inhibitors of human SUMOylation (UBC9); HTRF SUMOylation assay, SAE1/SAE2 + UBC9, in vitro; inhibition, % at 35 µM; P63279; actives 0.36% (n = 290,000); in the data active = inhibition above about 50%, passing the limit was not always enough
# Target sequence (P63279 whole entry, looked up): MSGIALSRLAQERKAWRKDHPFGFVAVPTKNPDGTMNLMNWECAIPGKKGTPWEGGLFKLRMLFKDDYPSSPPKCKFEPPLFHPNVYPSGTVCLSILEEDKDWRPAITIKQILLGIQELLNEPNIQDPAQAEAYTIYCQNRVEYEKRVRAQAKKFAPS
# PHOSPHO1 inh: inhibitors of human PHOSPHO1 phosphatase. inhibition, % at 13.3 µM. recombinant PHOSPHO1, absorbance phosphatase assay. actives 1.1% (n = 290,000); in the data active = inhibition above about 60%
# Target sequence (Q8TCT1 whole entry, looked up): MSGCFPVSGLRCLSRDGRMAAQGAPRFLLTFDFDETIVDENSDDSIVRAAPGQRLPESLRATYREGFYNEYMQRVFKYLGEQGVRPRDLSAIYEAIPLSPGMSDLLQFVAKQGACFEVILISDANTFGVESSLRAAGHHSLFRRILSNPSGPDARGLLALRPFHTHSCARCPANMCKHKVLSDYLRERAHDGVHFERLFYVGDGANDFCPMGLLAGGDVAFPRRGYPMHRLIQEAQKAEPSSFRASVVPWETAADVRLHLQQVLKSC
# HCV NS3 hel inh: inhibitors of Hepatitis C virus NS3 helicase. NS3 helicase DNA unwinding, Cy5 molecular beacon fluorescence. actives 0.56% (n = 290,000). AID 1800. inhibition, % at 10.9 µM;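 active = inhibition above the mean of all tested compounds plus 3 SD, set per campaign, cut at about 35% in these data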;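 also: 0% = DMSO wells and 100% = thioflavine S control wells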
#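 System: NS3 helicase fragment of HCV / Schedule: 1 h at 25 °C / Control set: DMSO alone as 0% and 110 µM thioflavine S as 100% / Reagent: Cy5/quencher beacon DNA duplex and ATP to start / Technique: Cy5 fluorescence / Replication: singlicate / Evaluation: % inhibition of end-to-start signal ratio versus controls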
# VIM-2 inh: blocks Pseudomonas aeruginosa VIM-2 metallo-beta-lactamase; inhibition, % at 5.6 µM; AID 1527; actives 0.89% (n = 290,000); purified VIM-2, nitrocefin hydrolysis, epi-absorbance fluorescence;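 active = inhibition above the mean of all tested compounds plus 3 SD, cutoff set per screening run, cut at about 7.5% in these data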;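 also: red hydrolysis product quenches plate fluorescence so inhibitors raise well fluorescence; 0% = enzyme with DMSO and 100% = DMSO without enzyme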
# IMP-1 inh-2: blocks IMP-1 metallo-beta-lactamase in VIM-2 selectivity screen; shares compounds with VIM-2 inh; purified IMP-1, nitrocefin hydrolysis, epi-absorbance fluorescence; inhibition, % at 5.6 µM; 1,300 tested, under 10 active; AID 1856; call rule not given here;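 also: 0% = enzyme with vehicle and 100% = vehicle without enzyme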
# VIM-2 FRET ctr: VIM-2 FRET inhibition, artifact counter-screen; shares compounds with VIM-2 inh; purified VIM-2, CCF2 FRET substrate hydrolysis; inhibition, % at 5.6 µM; actives 23% (n = 1,300); AID 1857;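 active = inhibition above the mean of all tested compounds plus 3 SD, cut at about 19% in these data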;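 also: 0% = VIM-2 plus DMSO and 100% = no enzyme wells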
# TEM-1 inh: blocks E. coli TEM-1 beta-lactamase in VIM-2 selectivity screen; shares compounds with VIM-2 inh; Purified TEM-1, nitrocefin hydrolysis, epi-absorbance fluorescence; inhibition, % at 5.6 µM; actives 3% (n = 1,300);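 active = inhibition above that campaign's mean inhibition plus 3 SD, cut at about 0.46% in these data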;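 also: 0% = TEM-1 with DMSO and 100% = TEM-1 with 100 µM potassium clavulanate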
# VIM-2 inh conf: confirmation of P. aeruginosa VIM-2 metallo-beta-lactamase inhibitors; shares compounds with VIM-2 inh; actives 96% (n = 1,300); AID 2187; purified VIM-2, nitrocefin hydrolysis, epi-absorbance; inhibition, % at 5.6 µM;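 active = inhibition of the VIM-2 beta-lactamase enzyme above about 11% from the earlier first-round screen, limit read from the data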;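 also: 0% = VIM-2 with DMSO and 100% = buffer wells without enzyme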
# An asterisk follows results filed as active; . = no result given.
SMILES,IMP-1 inh-1,core dimer inh,UBC9 SUMO inh,PHOSPHO1 inh,HCV NS3 hel inh,VIM-2 inh,IMP-1 inh-2,VIM-2 FRET ctr,TEM-1 inh,VIM-2 inh conf
Cc1cc(OCC(=O)NC2CC(C)(C)NC(C)(C)C2)c2c(C)c(C)c(=O)oc2c1,1,0,29,18,3,14*,-4,2,-7,18*
O=c1c2ccccc2nc2c3ccccc3c(NCCN3CCOCC3)nn12,-1,0,12,12,18,18*,-4,1,-6,28*
O=C(OCC(=O)N1CCN(C(=O)c2ccco2)CC1)c1cc(-c2ccco2)nc2ccccc12,1,68*,43,69*,6,15*,-4,-19,-7,11*
COc1ccc(Cl)c2c1[nH]c1nc(SCc3ccccn3)nnc12,1,6,-8,-12,-6,13*,-3,2,-8,21*
COc1ccc(/C=C2/C(=O)N(c3ccccc3)N=C2C)cc1Br,-2,2,32,25,-2,-4,.,.,.,.
Cc1ccc(-n2c(-c3nn(C)cc3Cl)n[nH]c2=S)cc1,-4,-11,-2,14,2,17*,-2,50*,-7,31*
CCCC(=O)Nc1nc2c(OC)ccc(OC)c2s1,-3,-3,-6,-5,0,-2,.,.,.,.
Cc1c(Cl)c(-c2n[nH]c(=S)n2-c2ccc(F)cc2)nn1C,-3,-3,14,101*,-7,16*,-2,42*,-4,30*
COc1ccc(CCNC(=O)c2ccc(NS(=O)(=O)c3ccc4[nH]c(=O)[nH]c4c3)cc2)cc1,.,7,.,.,.,.,.,.,.,.
CCOc1ccccc1C(=O)NC(C)c1ccc(-n2ccnc2)cc1 (stereo unspecified),-4,1,-1,38,7,26*,-4,8,-7,34*
COc1ccc(C(=O)NCC(=O)N/N=C/c2cccc(OC(=O)c3ccco3)c2)cc1OC,-3,-1,-2,0,-4,-3,.,.,.,.
COc1ccc(C#Cc2ccc3c(c2)c(=O)c2ccccc2n3C)cc1,4,-139,12,-24,-10,15*,-2,3,-4,14*
Cc1c(C)c2ccc(OC(C)C(=O)NCc3ccccn3)cc2oc1=O (stereo unspecified),-4,-7,11,24,14,0,.,.,.,.
Cc1c(OC(C)C(=O)NCCN2CCOCC2)ccc2c3c(c(=O)oc12)CCC3 (stereo unspecified),-2,-8,19,8,-2,19*,-5,2,-13,26*
Cc1ccc2nc3c(cc(C(=O)NC4CCCC4)c(=N)n3CCCn3ccnc3)c(=O)n2c1,0,-4,19,-8,10,29*,-4,-17,-5,68*
CCCCCCn1c(-c2cccs2)n[nH]c1=S,-3,15,2,28,10,72*,-5,83*,-11,76*
COCCNC(=O)c1cn(C)c2ccc(S(=O)(=O)N3CCCCC3)cc2c1=O,0,5,14,28,5,-2,.,.,.,.
CSc1ccccc1NC(=O)C(=O)c1c[nH]c2ccccc12,-2,-9,-3,56,-15,-4,.,.,.,.
CCc1nc2sc3ccccc3c(=O)c2c(=O)n1Cc1ccco1,-1,1,13,3,22,5,.,.,.,.
CC(C)Cn1c(=O)c2ccccc2n2c(CCC(=O)NCC3CCCO3)nnc12 (stereo unspecified),-1,8,8,16,6,0,.,.,.,.
Cc1cc(C)n(-c2nc(SCC(=O)O)c3c4c(sc3n2)COC(C)(C)C4)n1,-4,5,14,20,2,15*,-5,39*,-7,23*
COC(=O)c1ccccc1NC(=O)CN(c1c(C)cccc1C)S(C)(=O)=O,-3,-1,10,19,4,3,.,.,.,.
O=C1C(Br)=Cc2cccc3cccc1c23,0,-33,23,18,10,15*,-2,1,-6,20*
Cc1ccc(SCCNC(=O)c2ccc(CN3CCOCC3)cc2)cc1,0,-4,8,-16,5,0,.,.,.,.
CC(Oc1cc2oc(=O)c3c(c2cc1Cl)CCC3)C(=O)NCc1ccncc1 (stereo unspecified),0,-2,-19,21,4,16*,-2,4,-6,22*
SMILES,IMP-1 inh-1,core dimer inh,UBC9 SUMO inh,PHOSPHO1 inh,HCV NS3 hel inh,VIM-2 inh,IMP-1 inh-2,VIM-2 FRET ctr,TEM-1 inh,VIM-2 inh conf
CCN(CC)c1ccc2cc(-c3nnc(-c4ccc(Br)cc4)o3)c(=O)oc2c1,-2,.,.,.,-2,-2,.,.,.,.
COc1ccc(C)cc1NC(=O)CSc1nnc(COc2ccc(Cl)cc2)n1Cc1ccco1,-2,9,-38,23,2,-2,.,.,.,.
CN1CCN(c2ccc(NC(=O)c3cc4ccccc4o3)cc2)CC1,-3,0,5,19,-9,40*,-2,-2,-3,55*
O=c1c2cc(Cl)ccc2[nH]c(=S)n1Cc1ccco1,-4,-8,16,-8,8,-10,.,.,.,.
CC1=C(C(=O)OC2CCCCC2)C(c2ccc(N(C)C)cc2)NC(=O)N1 (stereo unspecified),-4,0,-1,36,-3,-2,.,.,.,.
COc1cccc(/C=C2/Sc3ccc(C(=O)NCCCN4CCCC4)cc3NC2=O)c1,0,-3,3,43,-40,16*,-2,43*,-5,28*
CCOc1cc(/C=C2\C(=O)ON=C2c2ccccc2)cc(Br)c1O,-4,10,11,33,36,-3,.,.,.,.
CNC(=O)N(O)C1N(/N=C/c2c(F)cccc2Cl)C(=S)SC1(C)C (stereo unspecified),-1,-1,5,28,-17,0,.,.,.,.
CCN(C(=O)COC(=O)CCc1ccccc1)c1ccccc1,-1,0,3,16,-9,-1,.,.,.,.
